From ChEMBL document CHEMBL4270526, “A novel NAE/UAE dual inhibitor LP0040 blocks neddylation and ubiquitination leading to growth inhibition and apoptosis of cancer cells” (Eur J Med Chem, 2018)
The source made the active and inactive calls. No cut-off for these calls is given here.

Columns and labels:
[1] = test system: AGS; experiment: Induction of apoptosis in human AGS cells assessed as necrotic cells at 6 uM after 36 hrs by Annexin-V-FITC/propidium iodide staining based flow cytometry (reference value: 1.01%); format: functional
[2] = target: Cyclin-dependent kinase 1 (Homo sapiens) (UniProt P06493); experiment: Inhibition of CDK1 (unknown origin) at 30 uM relative to control
Chain of Cyclin-dependent kinase 1 (Homo sapiens) (P06493 whole entry, looked up): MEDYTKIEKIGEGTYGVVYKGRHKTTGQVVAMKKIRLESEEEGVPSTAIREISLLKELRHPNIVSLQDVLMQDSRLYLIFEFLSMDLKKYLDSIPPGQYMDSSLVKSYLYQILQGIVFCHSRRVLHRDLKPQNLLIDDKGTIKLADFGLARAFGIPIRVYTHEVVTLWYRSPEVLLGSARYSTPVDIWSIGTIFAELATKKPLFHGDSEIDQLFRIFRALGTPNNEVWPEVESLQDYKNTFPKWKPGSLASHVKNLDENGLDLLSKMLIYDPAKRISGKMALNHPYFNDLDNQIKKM

[3] = Antiproliferative activity against HEK293T cells after 48 hrs by CCK8 assay; format: cell-based, HEK-293T; settings: human, read-out: LC50
[4] = target: Cyclin-dependent kinase 2/cyclin E1 (Homo sapiens) (UniProt P24864+P24941); experiment: Inhibition of CDK2/cyclin E (unknown origin) at 30 uM relative to control; format: protein-complex assay
[5] = test system: AGS; experiment: Synergistic antiproliferative activity against human AGS cells assessed as combination index constant at 1.5 uM after 48 hrs in presence of 7.5 nM BTZ by CCK8 assay; format: functional
Summary of the method: (§1)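 AGS cells at 6×10^3/well attached for 12 h, then exposed for 48 h to compound, bortezomib, or both at set concentrations. CCK-8 added for 4 h, then OD read at 450 nm. Inhibition rates E used for q = E(combo)/(E1+E2−E1×E2). Triplicate experiments.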

[6] = test system: AGS; experiment: Induction of apoptosis in human AGS cells assessed as increase in cleaved caspase-3 level up to 10 uM after 24 hrs by Western blot analysis; format: functional, cell-based
Summary of the method: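 AGS cells given 2, 4, 6, 8 or 10 μM compound or 0.1% DMSO for 24 h, washed in ice-cold PBS and lysed in RIPA on ice. Equal protein loads run by SDS-PAGE: non-reducing for NEDD8/SUMO/Ub conjugates, reducing for p27, NRF2, CDT1 and cleaved caspase-3. Blotted to PVDF with primary antibody overnight at 4 °C and HRP secondary, ECL detection, densitometry. Three repeats.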

[7] = test system: AGS; experiment: Induction of apoptosis in human AGS cells assessed as live cells at 10 uM after 36 hrs by Annexin-V-FITC/propidium iodide staining based flow cytometry (reference value: 92.84%); format: functional
[8] = test system: AGS; experiment: Synergistic antiproliferative activity against human AGS cells assessed as combination index constant at 1.25 uM after 48 hrs in presence of 5 nM BTZ by CCK8 assay; format: functional; summary of the method: as §1
[9] = test system: AGS; experiment: Induction of apoptosis in human AGS cells assessed as live cells at 4 uM after 36 hrs by Annexin-V-FITC/propidium iodide staining based flow cytometry (reference value: 92.84%); format: functional

## O=c1cc(-c2ccc(-c3ccccc3)cc2)c2ccc(N3CCC(NCCc4ccccc4)CC3)cc2o1
[1]
  Activity: 3.33%
[2]
  inhibition: -1.18%
[3]
  CC50 at 48 h: 12.9 µM
[4]
  inhibition: 4.57%
[5]
  CI: 1.05
[6]
  Activity: Active
[7]
  Activity: 7.4%
[8]
  CI: 4.34
[9]
  Activity: 80.7%
